# Assay outcomes as filed in PubChem.
# sEH inhibitor – blocks human soluble epoxide hydrolase activity; P34913; recombinant human sEH enzymatic activity assay; inhibition, % at 2 µM; actives 0.34% (n = 91,000); in the data active = inhibition above about 80%
# Target sequence (P34913 whole entry, looked up): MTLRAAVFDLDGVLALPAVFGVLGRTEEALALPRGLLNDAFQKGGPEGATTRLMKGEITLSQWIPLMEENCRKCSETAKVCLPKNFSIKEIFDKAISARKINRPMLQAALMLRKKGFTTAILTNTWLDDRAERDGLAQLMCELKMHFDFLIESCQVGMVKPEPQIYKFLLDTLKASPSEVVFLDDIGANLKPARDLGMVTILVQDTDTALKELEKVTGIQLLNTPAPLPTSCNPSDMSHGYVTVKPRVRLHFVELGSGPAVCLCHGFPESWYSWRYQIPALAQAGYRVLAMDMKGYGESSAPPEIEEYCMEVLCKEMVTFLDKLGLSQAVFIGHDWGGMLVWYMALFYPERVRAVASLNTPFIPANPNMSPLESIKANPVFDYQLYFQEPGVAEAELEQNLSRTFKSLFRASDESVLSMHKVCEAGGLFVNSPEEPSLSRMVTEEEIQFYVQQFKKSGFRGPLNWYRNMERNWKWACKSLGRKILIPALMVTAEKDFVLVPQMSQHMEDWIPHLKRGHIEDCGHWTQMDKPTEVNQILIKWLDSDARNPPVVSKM
# sdo1 growth – restores growth of sdo1-depleted yeast | S. cerevisiae sdo1-depleted JHY4D growth rescue, OD600 30 h; stronger effect = higher value; pdr5 snq2 efflux-pump mutant strain | z-score at 10 µM | actives 0.21% (n = 140,000) | AID 817;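 active = z-score above 3 at both the 24 hr and the 30 hr optical density reads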
# Measles CPE – protection of cells from measles virus. actives 1.5% (n = 140,000). AID 841. protection (pct of control), % at 4 µM. Measles virus-infected cells, CPE protection, absorbance; in the data active = protection mostly above about 24%, no sharp cut-off; inactive = mostly below about 26%
# Yeast lifespan up – yeast lifespan extension | S. cerevisiae growth with nicotinamide, OD615; deaD strain in restrictive glucose medium | inhibition of the nicotinamide effect, % at 10 µM | actives 0.68% (n = 130,000);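 active = inhibition above a set limit, placed 3 SD over the median of all compounds, cut at about 26% in these data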
#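 Measured by: optical density (absorbance) at 615 nm; System: modified budding yeast, DeaD strain; Medium: restrictive CSMM-D dextrose medium; Timing: 4 h preincubation then 48 h treatment at 30 °C.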
# sEH activator – soluble epoxide hydrolase (human) activation | actives 0.04% (n = 91,000) | AID 717 | purified human sEH enzymatic activity, activator screen | activation, % at 2 µM; in the data active = activation above about 37%
# Yeast growth inh – chemicals that inhibit yeast BB579 growth in restrictive medium (lifespan-shortening candidates); S. cerevisiae BB579 growth, OD615, 48 h; inhibition, % at 10 µM; actives 0.51% (n = 140,000);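 active = inhibition above a set limit, 3 SD over the mean compound inhibition, cut at about 44% in these data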
#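 System: Saccharomyces cerevisiae DeaD strain BB579, replicative lifespan model yeast | Buffer or medium: Restrictive glucose-based CSMM-D medium | Times: 4 h preincubation and 48 h exposure at 30 °C | Detection: OD615 turbidity measurement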
# Numbers stand for hits; - = inactive; . = no result given. Sampled rows, rich in hits. Any-hit rate of the full collection: about 3%.
SMILES,sEH inhibitor,sdo1 growth,Measles CPE,Yeast lifespan up,sEH activator,Yeast growth inh
Clc1nc(NCc2cccnc2)nc(N2CCOCC2)n1,-,-,-,.,-,-
COC(=O)c1c(NC(=O)CSc2nnc3ccccn23)sc2c1CCC2,.,-,-,-,.,-
c1ccc(COc2ccc(OCCn3cncn3)cc2)cc1,-,-,-,-,-,-
O=C(CSc1cccc[n+]1[O-])Nc1cc2c(cc1Cl)C(=O)c1ccccc1C2=O,.,-,24,-,.,-
Cc1ccc(N2CCOCC2)c2c1C(=O)c1ccccc1C2=O,.,-,-,-,.,63
Cc1cccc(C)c1N=Cc1c(O)n(-c2nccs2)c(=O)c2ccccc12,.,-,-,33.3,.,-
CCC(C)c1ccc(OCCn2cc(/C=N/NC(=O)CSc3nnc(C)s3)c3ccccc32)cc1 (stereo not drawn),-,-,-,-,-,-
CCOC(=O)C1=C(O)/C(=C/c2ccc(C)o2)SC1=NC(=O)c1ccccc1C,-,.,.,.,-,.
CN1C(=O)CSC1=NC12CC3CC(CC(C3)C1)C2,-,-,-,53,-,-
CC1=NN(c2ccccc2)C(=O)/C1=C\C=C1\N(C)c2ccccc2C1(C)C,.,-,59,-,.,-
CCCCn1c(-c2ccccc2)nc2c(=O)n(C)c(=O)[nH]c21,-,-,-,-,-,-
CC(=O)N1CC=CC1(C)C(=O)O (stereo not drawn),.,-,-,-,.,-
COc1cc2c(cc1OC)CN(C(=O)c1ccccc1C(=O)O)CC2,-,-,60.2,-,-,-
S=C(Nc1ccccc1)Nc1nc2ccccc2n1CCOc1ccccc1,-,-,26,-,-,-
CO[C@@H]1O[C@@H]2COC(c3ccccc3)O[C@@H]2[C@@H](OC)[C@@H]1O (stereo partly drawn),-,-,-,.,-,-
CCCNC(=S)N(Cc1ccccc1)Cc1nc2ccccc2c(=O)[nH]1,.,-,-,-,.,-
Cc1nc2ncnn2c(N2CCN(C(c3ccccc3)c3ccccc3)CC2)c1C,-,-,53,-,-,-
CC(=O)Nc1ccc(NC(=O)c2ccccc2CC[N+](=O)[O-])cc1,-,-,-,-,-,-
CC(C)(C)c1cc(CN2CCN(CCO)CC2)cc(C(C)(C)C)c1O,-,-,-,32,-,-
CCOC(=O)c1nn(-c2ccc(F)cc2)c2nc(Nc3ccccc3)cc(=O)n12,.,-,-,-,.,-
CC1CN(CC(O)COC(c2ccccc2)c2ccccc2)CC(C)O1 (stereo not drawn),.,-,30.7,-,.,-
CC(NC(=O)C1CCN(S(=O)(=O)c2cnc[nH]2)CC1)c1ccccc1 (stereo not drawn),.,-,-,-,.,-
Cc1ccc(S(=O)(=O)n2nc(C)cc2C)cc1,-,-,-,-,-,-
COc1ccc(-c2csc(NS(=O)(=O)c3ccc([N+](=O)[O-])cc3)n2)cc1,.,-,-,-,.,-
COc1ccc(CN2C(=O)c3cccnc3C2Nc2ccc(C)cc2)cc1 (stereo not drawn),-,-,-,-,-,-
SMILES,sEH inhibitor,sdo1 growth,Measles CPE,Yeast lifespan up,sEH activator,Yeast growth inh
O=C(O)/C=C/c1cn(Cc2ccccc2)nc1-c1ccccc1,-,-,-,-,-,-
Cc1ccc(CONC(=O)/N=C/N(C)C)cc1,-,-,-,-,-,-
COc1ccc(S(=O)(=O)n2oc(=O)cc2-c2ccccc2)cc1,-,-,-,-,-,-
Cc1cc(SCC(=O)c2cccs2)n2nc(C)c(-c3ccccc3)c2n1,.,-,60,-,.,-
CSc1nsc(SC)c1C(=O)N1CCN(S(=O)(=O)c2ccc(C)cc2)C1C(C)C (stereo not drawn),-,-,-,.,-,-
Cc1nn(Cc2c(Cl)cccc2Cl)c(C)c1NC(=O)c1cc(C(C)C)on1,-,-,52,-,-,-
Cc1cc(C)c2c(c1)cc(C)c1nnc(SCC(=O)Nc3ccc(S(=O)(=O)N4CCCCC4)cc3)n12,.,-,50.2,-,.,-
Cc1nnc(C)n1N1C(=O)c2cccc3cccc(c23)C1=O,-,-,48.5,-,-,-
O=C(CCSCCc1ccccn1)Nc1ccccn1,.,-,-,-,.,-
CCCc1cc(O)c2c(C)cc(=O)oc2c1,-,-,-,.,-,-
COc1ccc(-c2cc(-c3ccccc3O)[nH]n2)cc1,-,-,-,-,-,75.7
O=C1CC(N2CCN(c3ccccc3)CC2)C(=O)N1CCc1ccccc1 (stereo not drawn),.,-,40,-,.,-
O=S(=O)(NCCCCCNS(=O)(=O)c1ccccc1)c1ccccc1,-,-,-,-,-,-
Cn1c(CCNC(=O)c2ccccc2)nc2cc(NC(=O)C3CCCCC3)ccc21,-,-,-,-,-,-
O=C(OCc1cnc(Cl)s1)c1ccccc1Cl,-,-,-,-,-,-
O=C1c2ccccc2-c2nccnc21,-,-,-,-,-,-
CCCNS(=O)(=O)c1cccc(C(=O)NC2CCCc3ccccc32)c1 (stereo not drawn),-,-,41.4,-,-,-
Cc1nc(=O)cc(-c2ccccc2)n1-c1ccccc1,-,-,36,-,-,-
O=c1/c(=C/c2cccc3ccccc23)sc2ncnn12,-,-,-,29.0,-,-
CN(C(=O)COc1ccccc1C(=O)NCCc1ccccc1)c1ccccc1,.,-,-,-,.,-
CC1=C/C(=N\NC(=O)c2ccc(O)cc2)CC1,.,-,-,-,.,-
COC(=O)C1=C(O)CSC1=Nc1ccc(C)cc1,.,-,26,-,.,-
Cc1ccc(C(C[N+](=O)[O-])n2nc(C)cc2C)cc1 (stereo not drawn),-,-,-,-,-,47
CC(/C=C/c1ccc(O)cc1)=N/O,-,-,-,.,-,-
COc1ccccc1CNC(=O)C(CC(C)C)NS(=O)(=O)c1ccc2c(c1)oc(=O)n2C (stereo not drawn),-,-,-,-,-,-
SMILES,sEH inhibitor,sdo1 growth,Measles CPE,Yeast lifespan up,sEH activator,Yeast growth inh
CCCn1c(C)cc(C(=O)COC(=O)c2ccc[nH]c2=O)c1C,.,-,-,-,.,44.9
CCOc1ccc(C(C)=O)cc1Cn1nc(C(=O)O)c2ccccc2c1=O,-,-,50.4,-,-,-
CCOC(=O)N1CCN(CC(O)COC(CC)c2ccccc2)CC1 (stereo not drawn),.,-,47,-,.,-
CCCOC(=O)c1ccc(Oc2cn[nH]c2-c2ccc(OCC)cc2O)cc1,-,-,-,-,-,64
CCCCNC(=O)/C(C#N)=C/c1cccnc1,.,-,-,46,.,-
O=C(OCn1ncc(Br)c(Br)c1=O)c1ccccc1Cl,-,-,-,-,-,73
N#CC(C#N)=C1CCc2ccccc2N1,-,-,58.8,.,-,-
Cc1ccc(S(=O)(=O)N(C)C)cc1NC(=O)CCNC(=O)c1ccccc1Cl,.,-,54,-,.,-
CCOC(=O)c1ccc(NC(=O)CN(Cc2ccc(Cl)cc2)S(C)(=O)=O)cc1,-,-,-,-,-,-
O=C(Nc1ccc2c(c1)OCO2)C1CCCN1C(=O)NCc1ccccc1 (stereo not drawn),-,-,-,57.0,-,-
CN(C)c1ccc(C=C(c2nnnn2-c2ccccc2)c2nnnn2-c2ccccc2)cc1,.,-,23,-,.,-
CCn1cc(/C=N/NC(=O)c2ccc(C#N)cc2F)c2ccccc21,-,-,-,-,-,-
O=c1cc(O)c2c(=O)n(C3CCCCC3)c3ccccc3c2o1,-,-,-,31,-,-
